Reference: ChEMBL document CHEMBL1156567, “Sulindac derivatives that activate the peroxisome proliferator-activated receptor gamma but lack cyclooxygenase inhibition” (J Med Chem, 2008)
Calls of active or inactive are those of the source. No cut-off for these calls is given here.

Assays:
[1] = target: Prostaglandin G/H synthase 1 (Homo sapiens) (UniProt P23219); experiment: Inhibition of cyclooxygenase 1 upto 4 uM
[2] = target: T1, Peroxisome proliferator-activated receptor gamma (Homo sapiens, UniProt P37231); experiment: (§1) Agonist activity at PPARgamma expressed in human HCA7 cells assessed as induction of peroxisome proliferator response element after 12 hrs by luciferase reporter assay; format: functional, cell-based
T1 sequence (P37231 whole entry): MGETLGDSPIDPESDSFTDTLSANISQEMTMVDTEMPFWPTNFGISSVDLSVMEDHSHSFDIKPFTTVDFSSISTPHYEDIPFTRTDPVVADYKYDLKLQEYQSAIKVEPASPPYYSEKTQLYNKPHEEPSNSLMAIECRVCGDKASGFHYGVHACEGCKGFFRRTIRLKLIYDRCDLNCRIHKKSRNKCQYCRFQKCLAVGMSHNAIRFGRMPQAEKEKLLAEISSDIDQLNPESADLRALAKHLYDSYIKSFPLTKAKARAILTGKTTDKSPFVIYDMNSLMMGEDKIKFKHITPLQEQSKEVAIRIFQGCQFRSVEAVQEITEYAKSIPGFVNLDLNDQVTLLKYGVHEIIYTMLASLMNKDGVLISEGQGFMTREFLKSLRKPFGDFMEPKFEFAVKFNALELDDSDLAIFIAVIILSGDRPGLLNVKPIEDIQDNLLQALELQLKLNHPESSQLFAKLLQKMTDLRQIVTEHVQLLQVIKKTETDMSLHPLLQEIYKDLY

[3] = target: T2, Peroxisome proliferator-activated receptor gamma (Homo sapiens) (UniProt P37231); experiment: Agonist activity at PPARgamma in human HCA7 cells expressing shRNA assessed as induction of peroxisome proliferator response element at 1 uM after 12 hrs by luciferase reporter assay; format: functional, cell-based
T2 sequence (whole entry): T1 sequence (P37231 whole entry)
In short: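 HCA7 lines stably carrying control or PPARγ/α/δ shRNA (nucleofection, puromycin selection). Cells at 40% confluence co-transfected with 1.8 μg PPRE-luciferase and 0.2 μg pSVβgal using Lipofectamine 2000. After 6 h, growth medium for 16 h, then 12 h compound in serum-free medium. Luciferase normalized to β-galactosidase; means, SD, n = 6; Student's t test.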

[4] = target: T3, Peroxisome proliferator-activated receptor delta (Homo sapiens) (UniProt Q03181); experiment: Agonist activity at PPARdelta in human HCA7 cells assessed as induction of peroxisome proliferator response element at 1 uM after 12 hrs by luciferase reporter assay; format: functional, cell-based
T3 sequence (whole entry): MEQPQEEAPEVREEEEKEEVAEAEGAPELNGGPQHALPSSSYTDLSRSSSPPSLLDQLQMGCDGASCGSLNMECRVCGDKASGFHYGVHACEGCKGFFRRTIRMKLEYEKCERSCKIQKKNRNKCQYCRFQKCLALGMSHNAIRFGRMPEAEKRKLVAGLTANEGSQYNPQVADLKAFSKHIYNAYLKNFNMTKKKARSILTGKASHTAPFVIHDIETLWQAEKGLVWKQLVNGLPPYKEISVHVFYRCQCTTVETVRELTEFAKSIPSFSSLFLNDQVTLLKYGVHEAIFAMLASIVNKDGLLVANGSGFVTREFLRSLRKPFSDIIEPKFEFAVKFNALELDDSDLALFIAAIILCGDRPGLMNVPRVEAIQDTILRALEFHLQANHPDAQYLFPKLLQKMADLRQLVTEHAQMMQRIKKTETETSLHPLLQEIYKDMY
In short: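 HCA7 human colon cancer cells (which express PPARα, δ and γ) grown in DMEM with 10% FBS to 40% confluence. Transfected with 1.8 μg PPRE-luciferase plus 0.2 μg pSVβgal using Lipofectamine 2000. After 6 h, growth medium for 16 h, then compound in serum-free medium for 12 h. Luciferase normalized to β-galactosidase; n = 6.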

[5] = target: T3, Peroxisome proliferator-activated receptor delta (Homo sapiens); experiment: Agonist activity at PPARdelta in human HCA7 cells expressing shRNA assessed as induction of peroxisome proliferator response element at 1 uM after 12 hrs by luciferase reporter assay; format: functional, cell-based
In short: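 Stable HCA7 lines made by nucleofection with control shRNA or shRNAs to PPARγ, α or δ, then puromycin-selected; silencing checked by immunoblot. Cells transfected with 1.8 μg PPRE-luciferase plus 0.2 μg pSVβgal (Lipofectamine 2000). Medium change after 6 h, growth medium for 16 h, then 1 μM compound serum-free for 12 h. Luciferase normalized to β-galactosidase; n = 6.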

[6] = target: T2, Peroxisome proliferator-activated receptor gamma (Homo sapiens); experiment: Stimulation of PPARgamma binding to P32-labeled peroxisome proliferator response element in human HCA7 cells nuclear extracts after 30 mins by electrophoretic mobility shift assay; format: cell-based
In short: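 HCA7 cells treated with vehicle or 0.1–1 μM for 30 min, then nuclear extracts prepared. 5 μg nuclear protein preincubated 10 min at 25 °C in HEPES pH 7.9, glycerol, BSA, poly(dI·dC). 32P-labeled PPRE oligonucleotide added for 20 min at 25 °C. Specificity checked by 100-fold unlabeled or mutant competitor and PPARγ antibody supershift. Run on 4% native PAGE, read by autoradiography.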

[7] = target: T2, Peroxisome proliferator-activated receptor gamma (Homo sapiens); experiment: as §1; format: functional, cell-based
[8] = target: T2, Peroxisome proliferator-activated receptor gamma (Homo sapiens); experiment: Agonist activity at PPARgamma in human HCA7 cells assessed as induction of L-FABP expression after 24 hrs by Western blotting; format: functional, cell-based
In short: (§2)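 HCA7 cells (DMEM, 10% FBS) treated 0–1 μM for 24 h. Lysates made in Tween 20/protease-inhibitor buffer, sonicated and cleared at 10000g. Protein measured by BCA, 100 μg/lane run on 12.5% SDS-PAGE. Blotted to nitrocellulose, probed for L-FABP, aP2 and β-actin, HRP secondary with ECL detection.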

[9] = target: T2, Peroxisome proliferator-activated receptor gamma (Homo sapiens); experiment: Agonist activity at PPARgamma in human HCA7 cells assessed as induction of aP2 expression after 24 hrs by Western blotting in presence of GW-9662; format: functional, cell-based
In short: (§3)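 HCA7 cells given vehicle, the agonist, the antagonist alone, or both together for 24 h. Lysate protein 100 μg/lane on 12.5% SDS-PAGE, transferred to nitrocellulose. Immunoblot probed for L-FABP, aP2 and β-actin with ECL detection.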

[10] = target: T2, Peroxisome proliferator-activated receptor gamma (Homo sapiens); experiment: Agonist activity at PPARgamma in human HCA7 cells assessed as induction of L-FABP expression after 24 hrs by Western blotting in presence of GW-9662; format: functional, cell-based; in short: as §3
3T3-L1 = experiment: Induction of triglyceride accumulation in mouse 3T3L1 cells at 1 uM after 48 hrs; format: functional, cell-based
In short: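 Mouse 3T3-L1 cells in DMEM with 10% calf serum, grown to 60% confluence. Differentiation started with 0.1% IBMX plus 1.0% dexamethasone for 48 h. Then 2 days in growth medium with 10 μg/mL human insulin plus compound, then fresh growth medium for 48 h. Lipid droplets stained with Oil Red O and imaged at 200×.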

[11] = target: T2, Peroxisome proliferator-activated receptor gamma (Homo sapiens); experiment: Agonist activity at PPARgamma in human HCA7 cells assessed as induction of aP2 expression after 24 hrs by Western blotting; format: functional, cell-based; in short: as §2
[12] = target: T2, Peroxisome proliferator-activated receptor gamma (Homo sapiens); experiment: Displacement of [3H]troglitazone from human PPARgamma ligand binding domain expressed in Escherichia coli by scintillation proximity assay
In short: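 His-tagged human PPARγ-LBD from E. coli, biotinylated and bound to streptavidin SPA beads. Competition against 50 nM 3H-troglitazone with rising unlabeled compound. Buffer 50 mM HEPES pH 7, 50 mM KCl, 5 mM CHAPS, BSA, no dithiothreitol.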

Sequence of Prostaglandin G/H synthase 1 (Homo sapiens) (P23219 whole entry): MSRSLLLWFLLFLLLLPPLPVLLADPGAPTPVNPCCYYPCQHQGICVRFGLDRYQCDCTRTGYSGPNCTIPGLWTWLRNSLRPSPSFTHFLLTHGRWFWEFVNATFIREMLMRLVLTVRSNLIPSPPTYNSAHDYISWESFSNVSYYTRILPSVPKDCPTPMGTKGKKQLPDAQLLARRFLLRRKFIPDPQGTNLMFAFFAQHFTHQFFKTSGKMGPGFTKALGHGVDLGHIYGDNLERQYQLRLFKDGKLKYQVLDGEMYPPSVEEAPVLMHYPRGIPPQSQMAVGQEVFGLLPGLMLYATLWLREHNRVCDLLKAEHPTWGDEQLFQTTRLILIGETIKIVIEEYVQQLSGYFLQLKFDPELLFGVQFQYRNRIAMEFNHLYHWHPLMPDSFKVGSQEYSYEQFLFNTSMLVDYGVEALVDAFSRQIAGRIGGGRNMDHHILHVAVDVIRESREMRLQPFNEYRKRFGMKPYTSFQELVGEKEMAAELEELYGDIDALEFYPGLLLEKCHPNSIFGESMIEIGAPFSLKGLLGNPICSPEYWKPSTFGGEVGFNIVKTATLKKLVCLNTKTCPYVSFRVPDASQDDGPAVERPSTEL

O=C(O)CC1=C/C(=C\c2ccc(SC(F)(F)F)cc2)c2ccc(F)cc21
Activity [1]: inactive | EC50 [2]: 0.2 µM

O=C(O)CC1=CCc2ccc(F)cc21
Activity [1]: inactive | EC50 [2]: > 10 µM

[N-]=[N+]=NCc1ccc(/C=C2\C=C(CC(=O)O)c3cc(F)ccc32)cc1
Activity [1]: inactive | EC50 [2]: 0.9 µM

O=C(O)CC1=C/C(=C\c2ccc(C(=O)O)cc2)c2ccc(F)cc21
Activity [1]: inactive | EC50 [2]: > 10 µM

CSc1ccc(/C=C2\C=C(CC(=O)O)c3cc(F)ccc32)cc1
Activity [1]: inactive | EC50 [2]: 0.7 µM

O=C(O)CC1=C/C(=C\c2cccc3cccnc23)c2ccc(F)cc21
Activity [1]: inactive | EC50 [2]: 1.5 µM

C[S+]([O-])c1ccc(/C=C2\C=C(CC(=O)O)c3cc(F)ccc32)cc1 (stereo unspecified)
Activity [1]: inactive | EC50 [2]: > 10 µM

O=C(O)CC1=C/C(=C\c2ccc(C(F)(F)F)cc2)c2ccc(F)cc21
Activity [1]: inactive | EC50 [2]: 2.5 µM

C#Cc1ccc(/C=C2\C=C(CC(=O)O)c3cc(F)ccc32)cc1
Activity [1]: inactive | EC50 [2]: 1.1 µM

CC(C)(C)Oc1ccc(/C=C2\C=C(CC(=O)O)c3cc(F)ccc32)cc1
Activity [1]: inactive | EC50 [2]: 1.9 µM

COc1ccc(/C=C2\C=C(CC(=O)O)c3cc(F)ccc32)cc1
Activity [1]: inactive | EC50 [2]: 1.3 µM

Cc1ccc(/C=C2\C=C(CC(=O)O)c3cc(F)ccc32)cc1
Activity [1]: inactive | EC50 [2]: 2.4 µM

O=C(O)CC1=C/C(=C\c2ccccc2)c2ccc(F)cc21
Activity [1]: inactive | EC50 [2]: 1.7 µM

O=C(O)CC1=C/C(=C\c2ccc(F)c3ccccc23)c2ccc(F)cc21
Activity [1]: inactive | EC50 [2]: 0.1 µM

O=C(O)CC1=C/C(=C\c2cccc3ccccc23)c2ccc(F)cc21
Activity [3]: inactive | Activity [4]: Active | Activity [5]: inactive | Activity [1]: inactive | Activity [6]: Active | EC50 [2]: 0.1 µM | Activity [7]: Dose-dependent effect | Activity [8]: Active | Activity [9]: inactive | Activity [10]: inactive | Activity (3T3-L1): Active | Activity [11]: Active | Activity [12]: Active

O=C(O)CC1=C/C(=C\c2ccc(Br)cc2)c2ccc(F)cc21
Activity [1]: inactive | EC50 [2]: 1.1 µM

CSc1ccc(-c2ccc(/C=C3\C=C(CC(=O)O)c4cc(F)ccc43)cc2)cc1
Activity [1]: inactive | EC50 [2]: 1.5 µM

CS(=O)(=O)c1ccc(/C=C2\C=C(CC(=O)O)c3cc(F)ccc32)cc1
Activity [1]: inactive | EC50 [2]: > 10 µM

O=C(O)CC1=C/C(=C\c2ccc3nccnc3c2)c2ccc(F)cc21
Activity [1]: inactive | EC50 [2]: > 10 µM

O=C(O)CC1=C/C(=C\c2ccc3ccccc3c2)c2ccc(F)cc21
Activity [1]: inactive | EC50 [2]: 1.2 µM

O=C(O)CC1=C/C(=C\c2ccc(-c3ccccc3)cc2)c2ccc(F)cc21
Activity [1]: inactive | EC50 [2]: 0.1 µM

O=C(O)CC1=C/C(=C\c2ccc(-c3ccc(F)cc3F)cc2)c2ccc(F)cc21
Activity [1]: inactive | EC50 [2]: 0.1 µM

CSc1ccc(/C=C2/C(C)=C(CC(=O)O)c3cc(F)ccc32)cc1
Activity [1]: inactive
